Bioassay records deposited in PubChem BioAssay by The Scripps Research Institute Molecular Screening Center.
CHRM5 antagonist – human M5 muscarinic receptor antagonists, primary screen, CHO cells, Fluo-8 calcium fluorescence. Muscarinic acetylcholine receptor M5 (Homo sapiens), P08912. CHO-hM5 cells, ACh EC80. inhibition, % at 3 µM. actives 0.59% (n = 360,000);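 active means inhibition above a per-plate cutoff, the mean of that plate's test compounds plus 3 SD, cut at about 27% in these data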;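 further: 0% = acetylcholine EC80 with DMSO and 100% = DMSO without agonist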
Target sequence (P08912 whole entry, looked up): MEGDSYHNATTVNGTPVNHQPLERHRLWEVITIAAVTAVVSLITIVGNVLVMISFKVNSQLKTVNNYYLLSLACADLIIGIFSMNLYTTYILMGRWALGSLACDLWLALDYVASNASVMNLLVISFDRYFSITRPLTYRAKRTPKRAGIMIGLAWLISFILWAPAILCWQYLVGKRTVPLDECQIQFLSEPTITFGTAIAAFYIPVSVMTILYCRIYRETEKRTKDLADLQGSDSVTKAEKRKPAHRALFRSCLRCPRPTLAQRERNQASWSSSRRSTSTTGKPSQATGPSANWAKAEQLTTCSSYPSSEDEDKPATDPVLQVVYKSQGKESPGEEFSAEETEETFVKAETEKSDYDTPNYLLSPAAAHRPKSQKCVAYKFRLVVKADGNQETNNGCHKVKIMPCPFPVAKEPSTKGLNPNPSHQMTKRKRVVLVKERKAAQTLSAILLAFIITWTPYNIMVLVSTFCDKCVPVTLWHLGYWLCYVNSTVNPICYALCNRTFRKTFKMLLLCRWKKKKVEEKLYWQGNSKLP
CHRM5 PAM – human M5 muscarinic receptor positive allosteric modulators, primary screen, CHO-K1 cells, Fluo-8 calcium fluorescence | CHO-K1 hM5, ACh EC20 PAM; 0% = ACh EC20, 100% = ACh EC100 | activation, % at 3 µM | actives 0.3% (n = 360,000);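 active means activation above the run cutoff, the mean activation of all test compounds plus 3 SD, cut at about 18% in these data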
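Test system: CHO-K1 hM5 cells / Doses: single-point, 3 µM nominal / Times: Post-acetylcholine fluorescence recording 140 s / Technique: Fluo-8 calcium fluorescence / Measure: Max/basal fluorescence ratio as % of EC20–EC100 ACh window / Benchmarks: low control EC20 acetylcholine (0%), high control EC100 acetylcholine (100%) / Replicates: one well per compound, no replicates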
CHRM4 PAM – human M4 muscarinic receptor positive allosteric modulators, primary screen, CHO-K1 cells, Fluo-8 calcium fluorescence; Muscarinic acetylcholine receptor M4 (Homo sapiens), P08173; CHO-K1 hM4/Gqi5, ACh EC20; 0% = ACh EC20, 100% = maximal ACh; activation, % at 3 µM; actives 0.4% (n = 360,000); AID 624126, 2012;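 active means activation above its plate's cutoff, the mean activation of sample wells plus 3 SD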
CHRM5 agonist – human M5 muscarinic receptor agonists, primary screen, CHO-K1 cells, Fluo-8 calcium fluorescence | activation, % at 3 µM | CHO-K1 hM5 cells; 0% DMSO wells, 100% maximal acetylcholine response | actives 0.19% (n = 360,000);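 active means activation above the run's mean over test compounds plus 3 SD, cut at about 23% in these data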;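 further: signal is peak over basal fluorescence ratio across the kinetic read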
CHRM4 antagonist – human M4 muscarinic receptor antagonists, primary screen, CHO cells, Fluo-8 calcium fluorescence; Muscarinic acetylcholine receptor M4 (Homo sapiens), P08173; CHO-hM4 cells, ACh EC80; inhibition, % at 3 µM; actives 0.73% (n = 360,000); AID 624125, 2012;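 active means inhibition above its plate's cutoff, the mean inhibition of sample wells plus 3 SD, cut at about 27% in these data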;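 further: 0% = acetylcholine EC80 with DMSO and 100% = DMSO without agonist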
CHRM4 agonist – human M4 muscarinic receptor agonists, primary screen, CHO-K1 cells, Fluo-8 calcium fluorescence | Muscarinic acetylcholine receptor M4 (Homo sapiens), P08173 | CHO-K1 hM4/Gqi5; vehicle 0%, full acetylcholine response 100% | activation, % at 3 µM | actives 0.14% (n = 360,000) | AID 624127, 2012;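 active means activation above the run mean over all test wells plus 3 SD, cut at about 32% in these data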;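 further: peak over basal fluorescence ratio per well then scaled between controls; 0% = DMSO wells and 100% = acetylcholine at EC100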
The depositor's hits bear a star. Most compounds without a hit are left out; they make up all but 1.9% or so of the library.

Results for CC12CCCCC1N(O)CN2O (stereo unspecified) ?
CHRM5 antagonist: 1; CHRM5 PAM: 2; CHRM4 PAM: 3; CHRM5 agonist: -2; CHRM4 antagonist: -4; CHRM4 agonist: 0

What do the screens show for `CCN(CC)C(=O)c1ccc(NC(=O)c2cn(-c3ccccc3)nc2-c2ccc(OC)cc2)cc1`?
CHRM5 antagonist: 28*; CHRM5 PAM: -10; CHRM4 PAM: -5; CHRM5 agonist: -3; CHRM4 antagonist: 0; CHRM4 agonist: 8

Results for CC(C)=CCN1CC[C@@]2(C)c3cc(O)ccc3CC1C2C (stereo partly specified) ?
CHRM5 antagonist: 25; CHRM5 PAM: -23; CHRM4 PAM: -16; CHRM5 agonist: -6; CHRM4 antagonist: 34*; CHRM4 agonist: 1

Results for COc1ccc(CNCCc2c(C)[nH]c3ccc(OC(F)(F)F)cc23)c(OC)c1 ?
CHRM5 antagonist: 32*; CHRM5 PAM: -21; CHRM4 PAM: -12; CHRM5 agonist: 22; CHRM4 antagonist: 29*; CHRM4 agonist: 40*

Results for O=c1[nH]c(=O)n(CCc2ccccc2)c(O)c1C=NC1CC1 ?
CHRM5 antagonist: 0; CHRM5 PAM: -5; CHRM4 PAM: 2; CHRM5 agonist: 2; CHRM4 antagonist: -4; CHRM4 agonist: 1

Results for COC(=O)C1=C(c2c(C)noc2C)C[C@@H]2CC[C@H]1N2C(=O)NC1Cc2ccccc2C1 ?
CHRM5 antagonist: 10; CHRM5 PAM: -2; CHRM4 PAM: 15; CHRM5 agonist: -1; CHRM4 antagonist: 0; CHRM4 agonist: 0

How did CCOC(=O)[C@@]1(C#N)[C@@H]2C=CC(C(N)=O)=CN2[C@@H](C(N)=O)[C@@H]1c1cccc(Cl)c1 do in these assays?
CHRM5 antagonist: -13; CHRM5 PAM: 31*; CHRM4 PAM: 3; CHRM5 agonist: -4; CHRM4 antagonist: -15; CHRM4 agonist: 2

What do the screens show for `O=C(Nc1cccnc1)c1c(O)c2c(n(Cc3ccccc3)c1=O)CCCC2`?
CHRM5 antagonist: -5; CHRM5 PAM: 1; CHRM4 PAM: 0; CHRM5 agonist: -3; CHRM4 antagonist: 1; CHRM4 agonist: 0

Results for Clc1ccc(C(Cl)(Cl)Cl)c(Cl)c1 ?
CHRM5 antagonist: 2; CHRM5 PAM: 1; CHRM4 PAM: 2; CHRM5 agonist: 2; CHRM4 antagonist: -16; CHRM4 agonist: 1

How did C=CCN(CC=C)C(=O)CCN1CC1C (stereo unspecified) do in these assays?
CHRM5 antagonist: 13; CHRM5 PAM: -5; CHRM4 PAM: -4; CHRM5 agonist: 0; CHRM4 antagonist: 7; CHRM4 agonist: 1

How did CCN(CC)c1ccc(/C=C/[N+](=O)[O-])cc1 do in these assays?
CHRM5 antagonist: 90*; CHRM5 PAM: -31; CHRM4 PAM: -28; CHRM5 agonist: 96*; CHRM4 antagonist: 29*; CHRM4 agonist: 71*

Results for CCC1C2Cc3ccc(O)cc3C1(CC)CCN2C (stereo unspecified) ?
CHRM5 antagonist: 15; CHRM5 PAM: -10; CHRM4 PAM: 3; CHRM5 agonist: 0; CHRM4 antagonist: 2; CHRM4 agonist: 1

Results for O=[N+]([O-])c1cc(-n2cnnn2)c(O)c([N+](=O)[O-])c1 ?
CHRM5 antagonist: 4; CHRM5 PAM: 10; CHRM4 PAM: 30*; CHRM5 agonist: 1; CHRM4 antagonist: 3; CHRM4 agonist: 1

Results for COC(=O)C1=C(c2cc3ccccc3s2)C[C@@H]2CC[C@H]1N2C(=O)NCCS(C)=O (stereo partly specified) ?
CHRM5 antagonist: 1; CHRM5 PAM: 7; CHRM4 PAM: -1; CHRM5 agonist: -3; CHRM4 antagonist: 4; CHRM4 agonist: 0

How did CC(=O)O[C@@H]1CC[C@]2(C)C3CC[C@]4(C)C(=O)[C@H](O)CC4C3[C@@H](OC(C)=O)C[C@H]2C1 (stereo partly specified) do in these assays?
CHRM5 antagonist: 6; CHRM5 PAM: 2; CHRM4 PAM: 2; CHRM5 agonist: -1; CHRM4 antagonist: 7; CHRM4 agonist: 0

How did CN1C[C@H](CO)C=C2c3cccc4[nH]cc(c34)C[C@H]21 do in these assays?
CHRM5 antagonist: 4; CHRM5 PAM: 3; CHRM4 PAM: 7; CHRM5 agonist: 1; CHRM4 antagonist: -12; CHRM4 agonist: 2

How did C[n+]1c(-c2ccccc2)c2cc(N)ccc2c2ccc(N)cc21 do in these assays?
CHRM5 antagonist: 14; CHRM5 PAM: -14; CHRM4 PAM: -10; CHRM5 agonist: 3; CHRM4 antagonist: 16; CHRM4 agonist: 11

What do the screens show for `O=C1NCN(c2ccccc2)C12CCN(C(c1ccnc3ccccc13)c1nnnn1C1CCCC1)CC2` (stereo unspecified)?
CHRM5 antagonist: 1; CHRM5 PAM: -6; CHRM4 PAM: -10; CHRM5 agonist: 0; CHRM4 antagonist: -15; CHRM4 agonist: 6

How did Clc1ccc(OCC#CCN2CCCC2)cc1 do in these assays?
CHRM5 antagonist: 31*; CHRM5 PAM: -17; CHRM4 PAM: -22; CHRM5 agonist: -10; CHRM4 antagonist: 2; CHRM4 agonist: 2

How did COC(=O)C1=C(c2ccccc2)C[C@@H]2CC[C@H]1N2C do in these assays?
CHRM5 antagonist: 63*; CHRM5 PAM: -39; CHRM4 PAM: -20; CHRM5 agonist: -11; CHRM4 antagonist: 21; CHRM4 agonist: 1

How did CN1C2CCC1CC(OC(c1ccccc1)c1ccccc1N)C2 (stereo unspecified) do in these assays?
CHRM5 antagonist: 99*; CHRM5 PAM: -19; CHRM4 PAM: -19; CHRM5 agonist: -1; CHRM4 antagonist: 100*; CHRM4 agonist: 0

How did O=C(O)C(O)(c1ccccc1)C1CCCC1 (stereo unspecified) do in these assays?
CHRM5 antagonist: 2; CHRM5 PAM: -7; CHRM4 PAM: 3; CHRM5 agonist: -7; CHRM4 antagonist: -5; CHRM4 agonist: 1

Results for O=P(Oc1ccccc1)(N1CCOCC1)N1CCOCC1 ?
CHRM5 antagonist: 10; CHRM5 PAM: -4; CHRM4 PAM: 15*; CHRM5 agonist: 3; CHRM4 antagonist: -11; CHRM4 agonist: 1

How did COc1ccc2[nH]c(C)c(CCNCc3cc(OC)c(OC)c(OC)c3)c2c1 do in these assays?
CHRM5 antagonist: 1; CHRM5 PAM: 7; CHRM4 PAM: 6; CHRM5 agonist: -1; CHRM4 antagonist: -6; CHRM4 agonist: 2
